Measured values from PMC7007868 (Molecular cancer therapeutics, 2019).
Where two headings read alike, the source gives them in different places.

How the values were obtained:
[1] = tested on: refractory pediatric sarcomas; settings: prolonged infusion; cited from earlier work
MPNST xenograft = settings: single agent, twice-daily dosed; cited from earlier work
[2] = tested on: human MPNST cells (sNF96.2); experiment: Alamar blue viability dose response; format: cell-based; settings: SNF96.2, 72 h, read-out: IC50 growth inhibition
Procedure, shortened: (§1)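 Human MPNST cells and immortalized Schwann cells were grown at 37°C in humidified 5% CO2 and exposed to test compound for 72 h. Viability was read by alamar blue fluorescence at 590 nm and expressed as percent viable relative to untreated controls. Data are given ± S.D.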

[3] = Parallel artificial membrane permeation assay; format: in vitro ADME; settings: PAMPA
FGAR amidotransferase = settings: cited from earlier work
[4] = doses over 0.6 mg/kg daily, by treatment days 6–7; cited from earlier work
[5] = tested on: immortalized Schwann cells (ipn02.32λ); experiment: Alamar blue viability dose response; format: cell-based, human; settings: 72 hours drug treatment
Procedure, shortened: as §1

MPNST cells sNF02.2 = experiment: Alamar blue viability dose response; format: cell-based, human; settings: read-out: IC50 growth inhibition
[6] = GI, hepatic and brain toxicity assessment during 14 days oral dosing; format: in vivo, mouse
Procedure, shortened: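 Flank MPNST mice were dosed orally for 14 days on the efficacy regimen against vehicle (n=9) and weighed thrice weekly as percent change from start. In a subset (n=3–4/condition), jejunum was fixed overnight in 10% neutral buffered formalin, paraffin-embedded, sectioned at ~5 µm and H&E-stained. A veterinary pathologist examined the sections for apoptotic figures and crypt architecture.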

murine flank MPNST = experiment: Efficacy in murine flank MPNST model; format: in vivo, mouse; settings: 1.2 mg/kg p.o. × 5 days, 0.5 mg/kg × 9 days; vehicle 1695 mm^3; p≤0.05
[7] = swine and human plasma, at 1 hour; cited from earlier work
[8] = swine, cited from earlier work
[9] = tested on: de novo purine biosynthesis (FGAR); experiment: Quantitative FGAR analysis in tumors; format: in vivo, mouse; settings: JHU395 1.2 mg/kg p.o.
Procedure, shortened: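 B6 flank MPNST mice (n=8/group) were given vehicle or 1.2 mg/kg/dose p.o. for five days. Tumors were snap frozen, homogenized in methanol with 10 µM deuterated N-acetylaspartic acid internal standard (5 µL/mg) and centrifuged at 16,000 × g for 5 min. Supernatants were run by UHPLC–orbitrap full-MS negative mode against an FGAR standard curve in untreated tumor ([…]). Group means were compared by t-test.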

[10] = JHU395 pharmacokinetic analysis; format: in vivo, mouse
[11] = Dose tolerance in non-tumored NPcis mice; format: in vivo, mouse; settings: 1.2 mg/kg p.o. × 5 days then 0.5 mg/kg p.o. daily, over thirty days
[12] = tested on: glutamine incorporation in murine flank MPNST; experiment: In vivo stable isotope flux analysis; design: species or system mouse; settings: 1.2 mg/kg/dose p.o. for five days; m+1, m+2 (IMP, AMP), m+3 (GMP)
Procedure, shortened: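 B6 flank MPNST mice received vehicle or test compound at 1.2 mg/kg/dose p.o. for five days. On harvest day they were dosed orally, then 30 min later given three 0.2 ml tail-vein injections of 200 mM ¹⁵N₂-glutamine, 15 min apart. Tumors were flash frozen, extracted in cold 80% methanol, dried and redissolved in 50% acetonitrile. Analysis was by C18 ion-pair (tributylamine) LC-Q-TOF MS with natural-abundance correction.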

[13] = Plasma stability of JHU395, 60 min at 37°C; format: in vitro ADME; settings: one hour incubation, plasma of multiple species including humans
[14] = tested on: human MPNST cells (sNF96.2) in human plasma; experiment: Tumor cell-to-plasma partitioning; format: in vitro ADME
Procedure, shortened: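 sNF96.2 cells were washed twice in PBS and resuspended in human plasma at 7.5 million cells/mL. Test compound was spiked at 20 µM and incubated 1 h at 37°C, then spun at 1000 × g for 5 min at 4°C. Plasma and PBS-washed cell pellets were stored at -80°C, and intact prodrug and released glutamine antagonist were measured by LC-MS/MS as percent of total. Mean ± S.E.M.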

Modified Irwin assay = format: in vivo, mouse; settings: days 0, 8, 15; for modified Irwin battery, autonomic and somatomotor function: B6 flank MPNST mice, oxotremorine 0.5 mg/kg s.c. once
Procedure, shortened: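 B6 flank MPNST mice on the 14-day efficacy dosing regimen or vehicle were scored blind on a modified Irwin autonomic/somatomotor battery on days 0, 8 and 15, including hang time (s) from an inverted wire. A separate cohort (n=5) received oxotremorine 0.5 mg/kg s.c. 30 min before testing as assay control. Scores were averaged and normalized to day-0 vehicle; grip times were compared by multiple t-tests.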

glutamine utilization = experiment: Quantitative glutamine analysis in tumor and plasma; format: in vivo, mouse
[15] = tested on: immortalized Schwann cells (ipn02.32λ); experiment: Glutamine titration, alamar blue growth; format: cell-based; settings: Homo sapiens, 72 h, read-out: EC50 of glutamine to rescue growth
[16] = tested on: human MPNST cells (sNF96.2); experiment: Glutamine titration, alamar blue growth; format: cell-based; settings: SNF96.2, 72 h, read-out: EC50 of glutamine to rescue growth
Procedure, shortened: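 sNF96.2 cells were plated at 1500–2000 cells/well in standard medium. The next day the medium was replaced with glutamine-free medium made with dialyzed FBS, and fixed glutamine concentrations were added across the plate. After 72 h, growth was read by alamar blue fluorescence at 590 nm as percent growth (± S.D.).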

[17] = B6 mice, thirty minutes after JHU395 1.2 mg/kg oral
[18] = flank tumored mice, JHU395 1.2 mg/kg oral
[19] = 20 μM JHU395, one hour, sNF96.2 cells in human plasma

SMILES: Sc1ncnc2nc[nH]c12 [6-MP, 6-mercaptopurine]
- disease stabilization [1]: approximately 25%

SMILES: O=C(Cc1cccc(OC(F)(F)F)c1)Nc1ccc(CCCCc2nnc(NC(=O)Cc3ccccn3)s2)nn1 [CB-839]
- MPNST xenograft growth (MPNST xenograft): partially decreased

SMILES: [N-]=[N+]=CC(=O)CC[C@H](N)C(=O)O [DON, 6-diazo-5-oxo-L-norleucine, reference compound]
- IC50 [2]: 9.8 µM
- Papp at 5 h, 20 μM ([3]; pH 7): 0.0095 ×10⁻⁶ cm/s
- concentration inhibiting the enzyme that converts FGAR to FGAM (FGAR amidotransferase): low micromolar levels
- weight loss [4]: ~20%
- effect on growth of immortalized Schwann cells [5]: minimally affected
- IC50 (MPNST cells sNF02.2; Homo sapiens, 72 h): 2.4 µM

SMILES: CC(C)OC(=O)[C@H](CCC(=O)C=[N+]=[N-])NC(=O)OC(OC(=O)C(C)(C)C)c1ccccc1 (some centres unmarked) [JHU395]
- change from starting weight ([6]; flank MPNST mice, 14 days oral dosing): ≤ 10%
- jejunal histology versus vehicle ([6]; subset of animals, after 14 days oral dosing): No differences
- brain histology postmortem ([6]; subset of brains, after 14 days oral dosing): no gross changes nor cortical vacuolization
- apparent permeability Papp ([3]; 20 μM, pH 7.0, 5 h, room temperature): 5.707 ×10⁻⁶ cm/s
- tumor volume at end of treatment (murine flank MPNST): 1045 mm^3
- prodrug remaining intact in plasma [7]: 83–88%
- DON brain-to-plasma ratio ([8]; DON or JHU395-derived DON): 1.38
- DON exposure in plasma AUC0→t ([8]; equimolar dose of DON or JHU395): 5.7 µM·h
- enhancement of DON brain-to-plasma ratio (JHU395 vs DON) [8]: 9.3
- fold increase of tumor FGAR versus vehicle [9]: 75 fold
- tumor FGAR ([9]; vehicle 3.4 nmol/g, p≤0.01): 254.4 nmol/g
- DON in jejunum [10, 17]: 0.18 nmol/g
- DON in plasma [10, 17]: 0.91 nmol/mL
- small intestine-to-plasma DON ratio [10, 17]: 0.20
- DON plasma AUC [10, 18]: 0.977 µM·h
- DON tumor AUC [10, 18]: 2.496 nmol·h/g
- DON tumor Cmax [10, 18]: 1.8 nmol/g
- accumulation of DON in GI tissue versus plasma ([10]; mice, full time-dependent pharmacokinetic analysis): no accumulation
- tolerability of dosing regimen [11]: well-tolerated
- ^15N2-glutamine isotopologue enrichment in IMP, AMP, GMP versus vehicle [12]: significantly lower enrichment
- JHU395 remaining intact in plasma [13]: Over 80%
- share of total DON measured in cells [14, 19]: 92%
- share of total DON measured in plasma [14, 19]: 8%
- intact JHU395 in MPNST cells ([14]; after one hour): minimal
- intact JHU395 in plasma ([14]; after one hour): detected
- effect on growth of immortalized Schwann cells [5]: minimally affected
- modified Irwin battery, autonomic and somatomotor function (Modified Irwin assay): performed similarly
- grip time from an inverted wire (Modified Irwin assay): unaffected
- plasma glutamine (glutamine utilization; flank MPNST mice, vehicle 475 nmol/ml, p≤0.0001): 729 nmol/mL
- tumor glutamine (glutamine utilization; flank MPNST mice, vehicle 1293 nmol/g, p≤0.001): 2096 nmol/g
- increase in plasma glutamine (glutamine utilization; non-tumored mice, versus vehicle): 25%
- plasma glutamine (glutamine utilization; non-tumored mice, vehicle 830 nmol/ml, p≤0.01): 1036 nmol/mL
- IC50 (MPNST cells sNF02.2; sNF02.2, 72 hours drug treatment): 1.5 µM

SMILES: NC(=O)CC[C@H](N)C(=O)O [glutamine]
- EC50 [15]: 64.5 µM
- EC50 [16]: 209 µM

SMILES: O=C1CCCN1CC#CCN1CCCC1 [oxotremorine, reference compound]
- modified Irwin battery, autonomic and somatomotor function (Modified Irwin assay): induced significant adverse effects
